This note sets out measurements from ChEMBL document CHEMBL3352207, “Kinase domain inhibition of leucine rich repeat kinase 2 (LRRK2) using a [1,2,4]triazolo[4,3-b]pyridazine scaffold” (Bioorg Med Chem Lett, 2014).

Series [1] in a line: AUC (0 to 24 hrs) in mouse at 300 mg/kg/day, po for 14 days. In kind it is ADME, organism-based. On the set-up: time < 24 hr, dose 300 mg/kg/day, route oral. As to conditions: plasma. In outline:
(§1)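 Mice were dosed orally at 0, 30 and 300 mg/kg/day for 14 days, 5 males per dose group, in a PK/PD study.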

Series [2] is described as follows: Ratio of drug level in kidney to plasma of LRRK2 G2019S transgenic mouse kidney at 30 to 300 mg/kg/day. As to conditions: kidney and plasma.
The nature of series [3]: AUC (0 to 24 hrs) in mouse at 30 mg/kg/day, po for 14 days. The settings on record: plasma. In kind it is ADME, organism-based. Further details: dose 30 mg/kg/day, time < 24 hr, route oral. The method, boiled down: as §1
A short description of series [4]: Cmax in mouse at 30 mg/kg/day, po for 14 days. In kind it is ADME, organism-based. Further details: dose 30 mg/kg/day, route oral. The settings on record: in vivo. The method, boiled down: as §1
The nature of series [5]: Ratio of AUC (0 to tlast) in brain to plasma of rat at 10 mg/kg. As to conditions: brain and plasma. In kind it is ADME, organism-based. On the set-up: dose 10 mg/kg.
Series [6] can be described thus: Cmax in mouse at 300 mg/kg/day, po for 14 days. In kind it is ADME, organism-based. Further details: dose 300 mg/kg/day, route oral. The settings on record: in vivo. The method, boiled down:
as §1

SMILES strings stand for the structures.

For orientation: AUC means the area under the concentration-time curve, a measure of exposure. One may read the Kp as the ratio of the level in a tissue or fluid to that in plasma or blood. A word on the Cmax: it is the highest concentration seen after dosing. Regarding `COc1ccc(OC)c(Sc2ccc3nnc(-c4cnn(C)c4)n3n2)c1`, the AUC at 24 h in series [1] turned out to be 20900 ng·h/mL; in series [3], 350 ng·h/mL. For the same compound, the Kp is 2 in series [2] and 0.14 in series [5]. For the same compound, the Cmax is 200 ng/mL in series [4] and 12900 ng/mL in series [6].
